Test results taken from ChEMBL document CHEMBL4118021, “Studies of TAK1-centered polypharmacology with novel covalent TAK1 inhibitors” (Bioorg Med Chem, 2017).
Each block holds one compound with its values, some of them ahead of it. Active and inactive are the calls of the source. The rule behind the calls is not given here.

Columns and labels:
[1] = target: Vascular endothelial growth factor receptor 1 (Homo sapiens) (UniProt P17948); assay: Inhibition of human FLT1 (781 to 1239 residues) expressed in bacterial expression system assessed as enzyme activity at 1 uM by KINOMEScan assay relative to control; parameters: scale not given: the % may be the effect or the level left
Chain of Vascular endothelial growth factor receptor 1 (Homo sapiens) (P17948 whole entry, the tested form may be a part): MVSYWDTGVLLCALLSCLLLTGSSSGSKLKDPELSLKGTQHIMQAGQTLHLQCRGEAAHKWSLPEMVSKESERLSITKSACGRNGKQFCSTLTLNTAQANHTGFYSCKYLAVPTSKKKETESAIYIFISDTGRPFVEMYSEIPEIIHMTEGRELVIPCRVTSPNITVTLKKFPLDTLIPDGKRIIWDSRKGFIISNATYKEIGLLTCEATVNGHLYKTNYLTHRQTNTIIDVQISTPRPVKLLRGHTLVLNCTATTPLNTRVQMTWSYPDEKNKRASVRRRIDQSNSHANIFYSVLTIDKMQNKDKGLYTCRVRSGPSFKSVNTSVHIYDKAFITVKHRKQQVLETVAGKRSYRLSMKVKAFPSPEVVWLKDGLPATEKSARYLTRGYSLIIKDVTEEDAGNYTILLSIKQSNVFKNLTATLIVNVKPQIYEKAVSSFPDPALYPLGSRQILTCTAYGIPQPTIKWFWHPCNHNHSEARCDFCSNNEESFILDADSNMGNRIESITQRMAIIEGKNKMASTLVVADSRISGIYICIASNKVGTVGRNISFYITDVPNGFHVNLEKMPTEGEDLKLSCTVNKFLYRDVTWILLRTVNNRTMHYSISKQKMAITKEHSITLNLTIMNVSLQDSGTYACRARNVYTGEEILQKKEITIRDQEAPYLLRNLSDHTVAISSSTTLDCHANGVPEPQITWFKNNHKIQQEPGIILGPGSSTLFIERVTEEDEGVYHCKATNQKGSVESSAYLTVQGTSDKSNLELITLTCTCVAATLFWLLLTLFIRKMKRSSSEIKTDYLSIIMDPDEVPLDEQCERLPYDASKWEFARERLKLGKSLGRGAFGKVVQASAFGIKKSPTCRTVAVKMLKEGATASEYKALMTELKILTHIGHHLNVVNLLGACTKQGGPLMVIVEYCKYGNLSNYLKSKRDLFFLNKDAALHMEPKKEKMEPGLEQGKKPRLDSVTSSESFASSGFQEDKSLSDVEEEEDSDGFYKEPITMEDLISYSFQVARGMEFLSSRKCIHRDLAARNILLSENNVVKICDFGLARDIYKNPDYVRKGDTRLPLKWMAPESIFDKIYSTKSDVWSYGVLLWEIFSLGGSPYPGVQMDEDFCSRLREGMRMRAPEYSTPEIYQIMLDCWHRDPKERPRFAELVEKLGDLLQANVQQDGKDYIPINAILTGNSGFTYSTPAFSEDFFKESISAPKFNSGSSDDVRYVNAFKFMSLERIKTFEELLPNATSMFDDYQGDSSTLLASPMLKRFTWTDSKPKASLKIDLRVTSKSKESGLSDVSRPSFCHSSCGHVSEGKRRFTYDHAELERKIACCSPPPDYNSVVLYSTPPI
Method in brief: (§1)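 In vitro ATP-site competition binding assay across a panel of 456 kinases, with compound tested at 1 and 10 μM.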

[2] = target: Serine/threonine-protein kinase 36 (Homo sapiens) (UniProt Q9NRP7); assay: Inhibition of human STK36 (1 to 271 residues) expressed in bacterial expression system assessed as enzyme activity at 1 uM by KINOMEScan assay relative to control; parameters: scale not given: the % may be the effect or the level left; method in brief: as §1
[3] = target: Glycogen synthase kinase-3 beta (Homo sapiens) (UniProt P49841); assay: Binding affinity to GSK3B in human NCI-H23 cells at 1 uM by mass spectrometry based pull down assay; assay type: cell-based
Chain of Glycogen synthase kinase-3 beta (Homo sapiens) (P49841 whole entry, looked up): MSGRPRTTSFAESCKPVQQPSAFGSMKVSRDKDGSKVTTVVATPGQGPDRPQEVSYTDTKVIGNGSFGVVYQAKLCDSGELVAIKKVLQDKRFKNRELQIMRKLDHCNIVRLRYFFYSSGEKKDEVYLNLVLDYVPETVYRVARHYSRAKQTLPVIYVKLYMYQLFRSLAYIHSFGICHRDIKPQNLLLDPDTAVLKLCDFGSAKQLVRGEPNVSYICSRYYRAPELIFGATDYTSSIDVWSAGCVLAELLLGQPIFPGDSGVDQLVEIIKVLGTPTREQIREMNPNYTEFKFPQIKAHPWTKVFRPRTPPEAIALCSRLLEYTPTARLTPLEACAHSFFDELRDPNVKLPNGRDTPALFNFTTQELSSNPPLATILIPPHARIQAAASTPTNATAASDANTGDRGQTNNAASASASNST

[4] = target: T1, 80S Ribosome (Homo sapiens) (UniProt P08865+P42677+P62753+P15880+P23396+P61247+P62701+P22090+P46782+P62081+P62241+P46781+P46783+P62280+P25398+P62277+P62263+P62841+P62244+P62249+P08708+P62269+P39019+P60866+P63220+P62266+P62847+P62851+P62854+P62979+P62857+P62273+P62861+P39023+P36578+P46777+Q02878+P18124+P62424+P62917+P32969+P27635+P62906+P62913+P30050+P26373+P40429+P50914+P61313+P18621+Q07020+Q02543+P84098+P46778+P35268+P62829+P62750+P83731+P61254+P61353+P46776+P46779+P47914+P62888+P62899+P62910+P49207+P42766+P18077+Q9Y3U8+P83881+P61927+P61513+P63173+P62891+P62945+P05388+P05386); assay: Binding affinity to RPS5 in human NCI-H358 cells at 1 uM by mass spectrometry based pull down assay; assay type: cell-based
[5] = target: Signal recognition particle 19 kDa protein (Homo sapiens) (UniProt P09132); assay: Binding affinity to SRP19 in human NCI-H23 cells at 1 uM by mass spectrometry based pull down assay; assay type: cell-based
Chain of Signal recognition particle 19 kDa protein (Homo sapiens) (P09132 whole entry): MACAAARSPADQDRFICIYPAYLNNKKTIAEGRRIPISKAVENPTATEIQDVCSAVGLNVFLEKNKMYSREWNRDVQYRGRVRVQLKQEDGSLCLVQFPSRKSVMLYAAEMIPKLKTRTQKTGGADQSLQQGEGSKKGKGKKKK

[6] = target: Methylosome protein WDR77 (Homo sapiens) (UniProt Q9BQA1); assay: Binding affinity to WDR77 in human NCI-H23 cells at 1 uM by mass spectrometry based pull down assay; assay type: cell-based
[7] = target: T-complex protein 1 subunit theta (Homo sapiens) (UniProt P50990); assay: Binding affinity to CCT8 in human NCI-H23 cells at 1 uM by mass spectrometry based pull down assay; assay type: cell-based
[8] = target: Thioredoxin reductase 1, cytoplasmic (Homo sapiens) (UniProt Q16881); assay: Binding affinity to TXNRD1 in human NCI-H23 cells at 1 uM by mass spectrometry based pull down assay; assay type: cell-based
[9] = target: Multifunctional protein CAD (Homo sapiens) (UniProt P27708); assay: Binding affinity to CAD in human NCI-H358 cells at 1 uM by mass spectrometry based pull down assay; assay type: cell-based
[10] = target: Probable ATP-dependent RNA helicase DDX6 (Homo sapiens) (UniProt P26196); assay: Binding affinity to DDX6 in human NCI-H23 cells at 1 uM by mass spectrometry based pull down assay; assay type: cell-based
Chain of Probable ATP-dependent RNA helicase DDX6 (Homo sapiens) (P26196 whole entry, canonical isoform): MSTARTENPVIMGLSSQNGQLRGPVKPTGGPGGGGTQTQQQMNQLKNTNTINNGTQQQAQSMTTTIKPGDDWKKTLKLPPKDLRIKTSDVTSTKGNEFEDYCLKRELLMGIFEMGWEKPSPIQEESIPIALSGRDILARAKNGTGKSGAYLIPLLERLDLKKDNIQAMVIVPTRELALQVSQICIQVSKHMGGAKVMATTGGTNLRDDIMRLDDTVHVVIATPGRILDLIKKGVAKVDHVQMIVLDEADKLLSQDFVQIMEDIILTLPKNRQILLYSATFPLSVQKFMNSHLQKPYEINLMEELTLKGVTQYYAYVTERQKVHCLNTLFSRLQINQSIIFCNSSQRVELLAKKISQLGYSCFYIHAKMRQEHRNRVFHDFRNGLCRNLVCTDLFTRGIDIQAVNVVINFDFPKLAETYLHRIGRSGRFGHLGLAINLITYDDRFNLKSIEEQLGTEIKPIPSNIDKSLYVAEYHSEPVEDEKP

[11] = target: Serine/threonine-protein phosphatase 2A catalytic subunit beta isoform (Homo sapiens) (UniProt P62714); assay: Binding affinity to PPP2CB in human NCI-H358 cells at 1 uM by mass spectrometry based pull down assay; assay type: cell-based
Chain of Serine/threonine-protein phosphatase 2A catalytic subunit beta isoform (Homo sapiens) (P62714 whole entry, canonical isoform): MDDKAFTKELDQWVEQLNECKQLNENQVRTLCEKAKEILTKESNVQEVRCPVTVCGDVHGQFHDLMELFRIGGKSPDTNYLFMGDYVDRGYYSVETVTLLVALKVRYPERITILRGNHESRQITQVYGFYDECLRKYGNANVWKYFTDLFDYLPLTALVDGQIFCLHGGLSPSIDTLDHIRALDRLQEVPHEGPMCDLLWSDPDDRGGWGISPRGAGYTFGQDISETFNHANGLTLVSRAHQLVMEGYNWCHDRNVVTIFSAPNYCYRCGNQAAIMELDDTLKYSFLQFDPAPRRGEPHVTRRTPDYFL

[12] = target: T1, 80S Ribosome (Homo sapiens); assay: Binding affinity to RPS26 in human NCI-H23 cells at 1 uM by mass spectrometry based pull down assay; assay type: cell-based
[13] = target: Melanoma-associated antigen 4 (Homo sapiens) (UniProt P43358); assay: Binding affinity to MAGEA4 in human NCI-H23 cells at 1 uM by mass spectrometry based pull down assay; assay type: cell-based
[14] = target: Pyruvate dehydrogenase E1 component subunit beta, mitochondrial (Homo sapiens) (UniProt P11177); assay: Binding affinity to PDHB in human NCI-H23 cells at 1 uM by mass spectrometry based pull down assay; assay type: cell-based
[15] = target: Interleukin enhancer-binding factor 2 (Homo sapiens) (UniProt Q12905); assay: Binding affinity to ILF2 in human NCI-H23 cells at 1 uM by mass spectrometry based pull down assay; assay type: cell-based
Chain of Interleukin enhancer-binding factor 2 (Homo sapiens) (Q12905 whole entry): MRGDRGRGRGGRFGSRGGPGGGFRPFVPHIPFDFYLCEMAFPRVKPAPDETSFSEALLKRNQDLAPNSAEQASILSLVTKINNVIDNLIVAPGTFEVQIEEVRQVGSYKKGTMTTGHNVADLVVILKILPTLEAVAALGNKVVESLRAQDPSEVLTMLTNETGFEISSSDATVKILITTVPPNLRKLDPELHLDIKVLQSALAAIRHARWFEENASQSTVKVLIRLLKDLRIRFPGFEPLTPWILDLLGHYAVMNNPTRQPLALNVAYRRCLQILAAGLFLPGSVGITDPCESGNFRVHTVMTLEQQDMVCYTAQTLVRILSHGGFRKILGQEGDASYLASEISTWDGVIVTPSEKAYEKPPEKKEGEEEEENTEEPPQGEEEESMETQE

[16] = target: RuvB-like 1 (Homo sapiens) (UniProt Q9Y265); assay: Binding affinity to RUVBL1 in human NCI-H358 cells at 1 uM by mass spectrometry based pull down assay; assay type: cell-based
[17] = target: Glutamate--cysteine ligase regulatory subunit (Homo sapiens) (UniProt P48507); assay: Binding affinity to GCLM in human NCI-H23 cells at 1 uM by mass spectrometry based pull down assay; assay type: cell-based
[18] = target: Mitogen-activated protein kinase 6 (Homo sapiens) (UniProt Q16659); assay: Binding affinity to MAPK6 in human NCI-H358 cells at 1 uM by mass spectrometry based pull down assay; assay type: cell-based
[19] = target: Glutathione S-transferase P (Homo sapiens) (UniProt P09211); assay: Binding affinity to GSTP1 in human NCI-H23 cells at 1 uM by mass spectrometry based pull down assay; assay type: cell-based
Chain of Glutathione S-transferase P (Homo sapiens) (P09211 2-210 limits assumed): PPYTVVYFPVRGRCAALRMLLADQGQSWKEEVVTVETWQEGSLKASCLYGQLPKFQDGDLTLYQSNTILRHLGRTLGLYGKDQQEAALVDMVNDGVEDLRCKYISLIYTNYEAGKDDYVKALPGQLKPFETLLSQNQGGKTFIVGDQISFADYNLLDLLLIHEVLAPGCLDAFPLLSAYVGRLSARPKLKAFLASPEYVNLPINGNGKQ

[20] = target: F-actin-capping protein subunit beta (Homo sapiens) (UniProt P47756); assay: Binding affinity to CAPZB in human NCI-H358 cells at 1 uM by mass spectrometry based pull down assay; assay type: cell-based
[21] = target: V-type proton ATPase catalytic subunit A (Homo sapiens) (UniProt P38606); assay: Binding affinity to ATP6V1A in human NCI-H358 cells at 1 uM by mass spectrometry based pull down assay; assay type: cell-based
[22] = target: Cytoplasmic dynein 1 intermediate chain 2 (Homo sapiens) (UniProt Q13409); assay: Binding affinity to DYNC1I2 in human NCI-H23 cells at 1 uM by mass spectrometry based pull down assay; assay type: cell-based
Chain of Cytoplasmic dynein 1 intermediate chain 2 (Homo sapiens) (Q13409 whole entry): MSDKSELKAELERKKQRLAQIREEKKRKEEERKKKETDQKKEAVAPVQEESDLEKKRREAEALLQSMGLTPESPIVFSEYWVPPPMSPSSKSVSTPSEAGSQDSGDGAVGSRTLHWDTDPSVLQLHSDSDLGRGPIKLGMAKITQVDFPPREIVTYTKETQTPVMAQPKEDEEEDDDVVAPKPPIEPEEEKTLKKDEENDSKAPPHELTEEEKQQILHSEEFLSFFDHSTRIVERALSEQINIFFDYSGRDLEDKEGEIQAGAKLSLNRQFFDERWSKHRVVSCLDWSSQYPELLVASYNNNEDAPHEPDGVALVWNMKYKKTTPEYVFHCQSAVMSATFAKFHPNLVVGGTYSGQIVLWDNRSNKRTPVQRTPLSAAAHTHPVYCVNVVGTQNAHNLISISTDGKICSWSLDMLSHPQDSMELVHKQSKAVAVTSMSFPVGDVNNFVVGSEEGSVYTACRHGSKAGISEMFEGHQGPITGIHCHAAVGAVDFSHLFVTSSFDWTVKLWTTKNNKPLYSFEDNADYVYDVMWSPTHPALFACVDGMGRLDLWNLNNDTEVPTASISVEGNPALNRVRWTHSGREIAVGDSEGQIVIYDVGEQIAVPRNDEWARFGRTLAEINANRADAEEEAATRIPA

[23] = target: Deoxyuridine 5'-triphosphate nucleotidohydrolase, mitochondrial (Homo sapiens) (UniProt P33316); assay: Binding affinity to DUT in human NCI-H358 cells at 1 uM by mass spectrometry based pull down assay; assay type: cell-based
[24] = target: Thioredoxin (Homo sapiens) (UniProt P10599); assay: Binding affinity to TXN in human NCI-H358 cells at 1 uM by mass spectrometry based pull down assay; assay type: cell-based
Chain of Thioredoxin (Homo sapiens) (P10599 whole entry): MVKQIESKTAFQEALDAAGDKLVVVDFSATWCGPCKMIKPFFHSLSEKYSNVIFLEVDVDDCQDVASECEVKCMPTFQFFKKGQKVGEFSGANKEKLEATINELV

[25] = target: T1, 80S Ribosome (Homo sapiens); assay: Binding affinity to RPS23 in human NCI-H358 cells at 1 uM by mass spectrometry based pull down assay; assay type: cell-based
[26] = target: Receptor-interacting serine/threonine-protein kinase 4 (Homo sapiens) (UniProt P57078); assay: Inhibition of ANKRD3 in human SKCO1 cells at 1 uM after 4 hrs using biotin labeled TWLAIKCSPSLHVDDR probe by mass-spectrometric analysis relative to control; assay type: cell-based
Chain of Receptor-interacting serine/threonine-protein kinase 4 (Homo sapiens) (P57078 whole entry): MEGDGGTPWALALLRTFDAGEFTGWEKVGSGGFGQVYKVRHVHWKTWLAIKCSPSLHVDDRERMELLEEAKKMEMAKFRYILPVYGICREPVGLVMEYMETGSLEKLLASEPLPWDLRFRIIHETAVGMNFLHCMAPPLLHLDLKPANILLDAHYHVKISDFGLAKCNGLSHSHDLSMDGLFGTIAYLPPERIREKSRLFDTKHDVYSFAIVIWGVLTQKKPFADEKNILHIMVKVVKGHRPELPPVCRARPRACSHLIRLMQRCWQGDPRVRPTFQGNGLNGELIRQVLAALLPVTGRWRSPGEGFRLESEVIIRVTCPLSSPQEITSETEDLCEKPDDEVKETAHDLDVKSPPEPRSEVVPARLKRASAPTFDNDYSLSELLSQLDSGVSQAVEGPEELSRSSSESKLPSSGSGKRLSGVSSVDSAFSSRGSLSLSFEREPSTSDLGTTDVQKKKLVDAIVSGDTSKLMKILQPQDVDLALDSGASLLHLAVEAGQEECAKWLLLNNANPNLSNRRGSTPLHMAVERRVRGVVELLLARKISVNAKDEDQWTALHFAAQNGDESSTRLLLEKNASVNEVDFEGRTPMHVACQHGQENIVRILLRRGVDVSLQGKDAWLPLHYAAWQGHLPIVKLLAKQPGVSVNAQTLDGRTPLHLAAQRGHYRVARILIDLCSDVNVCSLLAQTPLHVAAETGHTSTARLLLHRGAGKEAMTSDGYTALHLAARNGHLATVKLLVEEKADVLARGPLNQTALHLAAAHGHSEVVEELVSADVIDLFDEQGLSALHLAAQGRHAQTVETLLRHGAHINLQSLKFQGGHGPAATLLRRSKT

[27] = target: Serine/threonine-protein kinase MARK2 (Homo sapiens) (UniProt Q7KZI7); assay: Inhibition of MARK2 in human SKCO1 cells at 1 uM after 4 hrs using biotin labeled EVAVKIIDK probe by mass-spectrometric analysis relative to control; assay type: cell-based

SMILES: COc1cc(O)c2c(c1)/C=C/C[C@H](O)[C@H](O)C(=O)/C=C\C[C@H](C)OC2=O
Activity [1]: 16% | Activity [2]: 7.1%

Activity [3]: Active | Activity [4]: Active | Activity [5]: Active | Activity [6]: Active | Activity [7]: Active | Activity [8]: Active | Activity [9]: Active | Activity [10]: Active | Activity [11]: Active | Activity [12]: Active | Activity [13]: Active | Activity [14]: Active | Activity [15]: Active | Activity [16]: Active | Activity [17]: Active | Activity [18]: Active | Activity [19]: Active | Activity [20]: Active | Activity [21]: Active | Activity [22]: Active | Activity [23]: Active | Activity [24]: Active | Activity [25]: Active
SMILES: C=CC(=O)Nc1ccccc1Nc1nc(Nc2ccc(N3CCN(CCOCCOCCOCCNC(=O)CCCC[C@@H]4SC[C@@H]5NC(=O)N[C@@H]54)CC3)cc2)ncc1Cl

SMILES: C=CC(=O)Nc1ccccc1Nc1nc(Nc2ccc(N3CCN(C)CC3)cc2)ncc1Cl
inhibition [26]: -0.1% | inhibition [27]: -5.7%
